# From ChEMBL document CHEMBL1764950, “Diphenylamine-based retinoid antagonists: regulation of RAR and RXR function depending on the N-substituent” (Bioorg Med Chem, 2011)
# The source made the active and inactive calls. No cut-off for these calls is given here.
# Experiments:
# HL-60 [1] = assay: Induction of human HL60 cell differentiation by NBT reduction assay; format: functional, cell-based
# How it was run: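 HL-60 cells in RPMI1640 with 5% FBS were seeded at about 8 × 10⁴ cells/mL and given compound from a 2 mM ethanol stock (final ethanol below 0.5%) for 4 days. Differentiation was scored by NBT reduction: 20 min at 37 °C with 0.2% NBT and 200 ng/mL TPA, counting formazan-positive cells among at least 200. EC₅₀ is the concentration differentiating 50% of cells with compound alone.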
# HL-60 [2] = assay: Inhibition of Am80-induced cell differentiation in human HL60 cells at 1 x 10^-7 M after 4 days by NBT reduction assay; format: functional; conditions: HL-60, 96 h
# How it was run: (§1)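 Cells were co-treated with 3.3 × 10⁻¹⁰ M Am80 plus test compound (ethanol, final below 0.5%), seeded at about 8 × 10⁴ cells/mL in RPMI1640 with 5% FBS, and held 4 days. The percentage of differentiated cells was determined by NBT/TPA reduction (20 min, 37 °C), counting at least 200 cells.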
# HL-60 [3] = assay: Inhibition of Am80-induced cell differentiation in human HL60 cells by NBT reduction assay; format: functional, cell-based; how it was run: as §1
# HL-60 [4] = assay: Inhibition of Am80-induced cell differentiation in human HL60 cells at 1 x 10^-6 M after 4 days by NBT reduction assay; format: functional; conditions: HL-60, 96 h; how it was run: as §1
# [5] = target: Retinoic acid receptor RXR-alpha (Mus musculus) (UniProt P28700); assay: Antagonist activity at mouse RXRalpha expressed in COS-1 cells assessed as inhibition of PA024-induced transactivation by luciferase reporter gene assay
# Retinoic acid receptor RXR-alpha (Mus musculus), sequence (P28700 whole entry, looked up): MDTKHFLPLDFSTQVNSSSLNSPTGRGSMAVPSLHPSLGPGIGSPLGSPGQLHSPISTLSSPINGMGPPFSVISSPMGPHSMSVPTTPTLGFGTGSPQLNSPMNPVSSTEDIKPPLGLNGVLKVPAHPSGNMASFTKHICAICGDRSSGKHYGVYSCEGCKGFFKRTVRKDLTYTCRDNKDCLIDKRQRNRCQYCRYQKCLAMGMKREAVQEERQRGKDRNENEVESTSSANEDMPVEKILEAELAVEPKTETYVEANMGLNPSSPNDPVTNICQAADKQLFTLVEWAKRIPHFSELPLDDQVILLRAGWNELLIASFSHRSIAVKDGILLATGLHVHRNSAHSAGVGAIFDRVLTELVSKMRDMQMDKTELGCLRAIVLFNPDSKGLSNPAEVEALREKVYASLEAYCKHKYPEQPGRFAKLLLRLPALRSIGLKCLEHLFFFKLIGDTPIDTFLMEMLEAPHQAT
# [6] = test system: Retinoid X receptor gamma (Mus musculus); assay: Antagonist activity at mouse RXRgamma expressed in COS-1 cells assessed as inhibition of PA024-induced transactivation by luciferase reporter gene assay
# [7] = target: Retinoic acid receptor beta (Homo sapiens) (UniProt P10826); assay: Antagonist activity at human RARbeta expressed in COS-1 cells assessed as inhibition of Am80-induced transactivation by luciferase reporter gene assay
# Retinoic acid receptor beta (Homo sapiens), sequence (P10826 whole entry, looked up): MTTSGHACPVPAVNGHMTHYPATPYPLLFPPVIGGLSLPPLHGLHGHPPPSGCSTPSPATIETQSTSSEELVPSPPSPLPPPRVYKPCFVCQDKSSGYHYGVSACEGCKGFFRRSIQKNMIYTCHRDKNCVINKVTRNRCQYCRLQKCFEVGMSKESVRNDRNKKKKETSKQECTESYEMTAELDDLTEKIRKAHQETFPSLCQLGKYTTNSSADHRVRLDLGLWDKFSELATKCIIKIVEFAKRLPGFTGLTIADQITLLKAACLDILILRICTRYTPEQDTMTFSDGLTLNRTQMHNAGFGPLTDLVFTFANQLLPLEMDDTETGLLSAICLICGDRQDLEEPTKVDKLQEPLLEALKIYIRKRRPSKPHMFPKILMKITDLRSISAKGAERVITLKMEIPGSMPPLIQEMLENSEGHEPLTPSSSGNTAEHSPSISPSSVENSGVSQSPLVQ
# [8] = target: Retinoic acid receptor gamma (Homo sapiens) (UniProt P13631); assay: Antagonist activity at human RARgamma expressed in COS-1 cells assessed as inhibition of ATRA-induced transactivation by luciferase reporter gene assay
# Retinoic acid receptor gamma (Homo sapiens), sequence (P13631 whole entry, looked up): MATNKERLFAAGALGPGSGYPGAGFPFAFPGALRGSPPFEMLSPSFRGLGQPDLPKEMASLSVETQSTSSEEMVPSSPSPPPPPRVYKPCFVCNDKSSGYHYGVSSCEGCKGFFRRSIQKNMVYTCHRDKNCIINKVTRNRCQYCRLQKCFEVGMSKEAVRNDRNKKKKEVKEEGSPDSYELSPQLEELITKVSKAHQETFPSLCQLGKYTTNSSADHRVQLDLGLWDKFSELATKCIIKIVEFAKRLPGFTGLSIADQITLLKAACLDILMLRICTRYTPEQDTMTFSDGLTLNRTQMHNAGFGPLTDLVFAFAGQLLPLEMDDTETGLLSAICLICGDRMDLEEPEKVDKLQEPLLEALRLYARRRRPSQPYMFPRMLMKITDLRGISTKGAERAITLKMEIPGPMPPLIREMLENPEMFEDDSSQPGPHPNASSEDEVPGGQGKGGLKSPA
# [9] = test system: Retinoid X receptor beta (Mus musculus); assay: Antagonist activity at mouse RXRbeta expressed in COS-1 cells assessed as inhibition of PA024-induced transactivation by luciferase reporter gene assay
# [10] = target: Retinoic acid receptor alpha (Homo sapiens) (UniProt P10276); assay: Antagonist activity at human RARalpha expressed in COS-1 cells assessed as inhibition of Am80-induced transactivation by luciferase reporter gene assay
# Retinoic acid receptor alpha (Homo sapiens), sequence (P10276 whole entry, looked up): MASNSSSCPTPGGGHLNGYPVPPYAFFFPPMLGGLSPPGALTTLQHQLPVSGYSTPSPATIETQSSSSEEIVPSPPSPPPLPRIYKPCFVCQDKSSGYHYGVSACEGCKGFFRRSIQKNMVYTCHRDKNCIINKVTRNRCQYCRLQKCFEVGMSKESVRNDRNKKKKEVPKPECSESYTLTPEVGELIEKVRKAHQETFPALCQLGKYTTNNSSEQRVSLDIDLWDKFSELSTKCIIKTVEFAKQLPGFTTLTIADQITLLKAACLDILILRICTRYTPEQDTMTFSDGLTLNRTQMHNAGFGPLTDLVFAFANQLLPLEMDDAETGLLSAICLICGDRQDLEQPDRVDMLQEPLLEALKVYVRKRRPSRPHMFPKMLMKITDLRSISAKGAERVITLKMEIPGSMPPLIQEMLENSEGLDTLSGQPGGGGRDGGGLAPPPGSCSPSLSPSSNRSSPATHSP
# HL-60 [11] = assay: Synergistic induction of human HL60 cell differentiation in presence of RAR agonist Am80 at 1 X 10^-10 M; format: functional
# How it was run: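 Synergy was tested in HL-60 cells given test compound together with 1 × 10⁻¹⁰ M Am80 for 4 days, with each agent also assayed alone. Differentiation was scored by NBT reduction (0.2% NBT, 200 ng/mL TPA, 20 min, 37 °C; ≥200 cells). SEC₅₀ is the concentration giving 50% differentiated cells in the presence of Am80.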
SMILES,Activity (HL-60 [1]),Differentiated cells % at 0.1 µM (HL-60 [2]),inhibition (HL-60 [3]),Differentiated cells % at 1 µM (HL-60 [4]),further results
CC1(C)CCC(C)(C)c2cc(N(Cc3ccc4ccccc4c3)c3ccc(C(=O)O)cc3)ccc21,inactive,30%,Dose-dependent effect,< 10%,–
CCCCCCCCN(c1ccc(C(=O)O)cc1)c1ccc2c(c1)C(C)(C)CCC2(C)C,inactive,–,Dose-dependent effect,< 10%,–
CCCCCCCN(c1ccc(C(=O)O)cc1)c1ccc2c(c1)C(C)(C)CCC2(C)C,inactive,–,Dose-dependent effect,< 10%,inhibition [5]: inactive; inhibition [6]: inactive; inhibition [7]: Dose-dependent effect; inhibition [8]: Dose-dependent effect; inhibition [9]: inactive; inhibition [10]: Dose-dependent effect
CC1(C)CCC(C)(C)c2cc(N(Cc3ccc(C(F)(F)F)cc3)c3ccc(C(=O)O)cc3)ccc21,inactive,–,Dose-dependent effect,< 10%,–
CCOc1c(F)c(F)c(CN(c2ccc(C(=O)O)cc2)c2ccc3c(c2)C(C)(C)CCC3(C)C)c(F)c1F,inactive,< 10%,Dose-dependent effect,< 10%,inhibition [5]: inactive; inhibition [6]: inactive; inhibition [7]: Dose-dependent effect; inhibition [8]: Dose-dependent effect; inhibition [9]: inactive; inhibition [10]: Dose-dependent effect
Cc1ccc(CN(c2ccc(C(=O)O)cc2)c2ccc3c(c2)C(C)(C)CCC3(C)C)cc1,inactive,–,Dose-dependent effect,< 10%,–
CC1(C)CCC(C)(C)c2cc(Nc3ccc(C(=O)O)cc3)ccc21,–,–,–,–,"EC50 (HL-60 [1]; Homo sapiens, HL-60, read-out: EC50): 680 nM; SEC50 (HL-60 [11]): 2 ×10⁻⁸ M"
CC1(C)CCC(C)(C)c2cc(N(CC3CC3)c3ccc(C(=O)O)cc3)ccc21,–,–,–,–,EC50 (HL-60 [1]; hl-60): Not Active; SEC50 (HL-60 [11]): 8.1 ×10⁻¹⁰ M
CC1(C)CCC(C)(C)c2cc(N(Cc3ccccc3-c3ccccc3)c3ccc(C(=O)O)cc3)ccc21,inactive,10%,Dose-dependent effect,< 10%,–
CC1(C)CCC(C)(C)c2cc(N(Cc3ccccc3)c3ccc(C(=O)O)cc3)ccc21,inactive,–,–,–,–
